The target in series [1] is T1, UDP-glucuronosyltransferase 1A1 (Homo sapiens, UniProt P22309).
T1 sequence (P22309 whole entry): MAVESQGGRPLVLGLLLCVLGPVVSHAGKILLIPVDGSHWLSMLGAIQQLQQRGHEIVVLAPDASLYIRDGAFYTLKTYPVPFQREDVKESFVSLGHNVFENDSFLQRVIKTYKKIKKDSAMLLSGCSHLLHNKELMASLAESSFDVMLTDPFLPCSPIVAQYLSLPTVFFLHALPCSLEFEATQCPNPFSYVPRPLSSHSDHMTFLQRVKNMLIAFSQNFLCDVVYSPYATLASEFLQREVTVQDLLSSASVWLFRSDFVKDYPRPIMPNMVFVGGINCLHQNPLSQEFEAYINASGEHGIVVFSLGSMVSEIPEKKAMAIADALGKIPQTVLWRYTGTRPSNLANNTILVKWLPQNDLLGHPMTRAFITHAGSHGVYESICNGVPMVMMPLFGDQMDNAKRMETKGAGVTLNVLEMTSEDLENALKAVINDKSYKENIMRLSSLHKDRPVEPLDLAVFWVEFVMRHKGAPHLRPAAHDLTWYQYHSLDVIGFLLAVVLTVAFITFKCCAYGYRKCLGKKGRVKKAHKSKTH
As to the kind of experiment: Drug level assessed as human UGT1A1-mediated compound formation from 5 to 50 uM T-5224 after 60 mins in presence of UDP-glucuronic acid by HPLC method. The class given is ADME. As to conditions: recombinant enzyme, 1 h; call rule not given here. Put shortly:
(§1)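 Recombinant human UGT microsomes from baculovirus-infected insect cells, 0.1 mg protein/mL, in 50 mM Tris-HCl pH 7.5, 8 mM MgCl2, alamethicin. T-5224 in DMSO (2% v/v final). Preincubated 5 min at 37°C, started with 2 mM UDPGA, run 60 min at 37°C and stopped with acetonitrile. Glucuronides resolved by C18 HPLC with UV at 290 nm. Linearity was checked at 0.05–0.2 mg/mL protein and 10–60 min.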

Series [2] addresses T2, UDP-glucuronosyltransferase 1A3 (Homo sapiens, UniProt P35503).
T2 sequence (P35503 whole entry): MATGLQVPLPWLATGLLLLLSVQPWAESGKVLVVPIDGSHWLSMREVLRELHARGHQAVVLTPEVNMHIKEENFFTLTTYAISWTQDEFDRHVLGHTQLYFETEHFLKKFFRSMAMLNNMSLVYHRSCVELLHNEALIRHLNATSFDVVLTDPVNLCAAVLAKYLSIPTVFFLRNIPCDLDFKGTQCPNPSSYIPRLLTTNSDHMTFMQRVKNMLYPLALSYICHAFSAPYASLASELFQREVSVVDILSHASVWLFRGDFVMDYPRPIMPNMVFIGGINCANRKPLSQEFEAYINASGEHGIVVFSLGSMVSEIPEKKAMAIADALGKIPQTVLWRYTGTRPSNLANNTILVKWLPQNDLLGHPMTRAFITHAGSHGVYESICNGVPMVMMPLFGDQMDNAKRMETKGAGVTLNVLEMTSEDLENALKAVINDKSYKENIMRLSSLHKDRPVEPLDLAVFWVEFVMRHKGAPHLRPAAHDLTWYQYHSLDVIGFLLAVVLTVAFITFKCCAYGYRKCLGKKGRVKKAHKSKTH
Briefly: Drug level assessed as human UGT1A3-mediated compound formation from 5 to 50 uM T-5224 after 60 mins in presence of UDP-glucuronic acid by HPLC method. The class given is ADME. As to conditions: recombinant enzyme, 1 h. Put shortly:
as §1

The target of series [3] is T1, UDP-glucuronosyltransferase 1A1. Briefly: Drug level assessed as human UGT1A1-mediated compound formation from 5 to 50 uM T-5224 after 10 to 60 mins in presence of UDP-glucuronic acid by HPLC method. The class given is ADME. As to conditions: recombinant enzyme. Put shortly: as §1
Series [4] addresses T2, UDP-glucuronosyltransferase 1A3. As to the kind of experiment: Drug level assessed as human UGT1A3-mediated compound formation from 5 to 50 uM T-5224 after 10 to 60 mins in presence of UDP-glucuronic acid by HPLC method. The class given is ADME. Particulars: recombinant enzyme. Put shortly:
as §1

In series [5] the target is T1, UDP-glucuronosyltransferase 1A1. Briefly: Drug level assessed as human UGT1A1-mediated compound formation from 5 to 50 uM T-5224 after 60 mins in presence of UDP-glucuronic acid using 0.05 to 0.2 mg/ml by HPLC method. The class given is ADME. Particulars: recombinant enzyme, 1 h. In a few lines: as §1
Series [6] deals with T2, UDP-glucuronosyltransferase 1A3. As to the kind of experiment: Drug level assessed as human UGT1A3-mediated compound formation from 5 to 50 uM T-5224 after 60 mins in presence of UDP-glucuronic acid using 0.05 to 0.2 mg/ml by HPLC method. As to conditions: recombinant enzyme, 1 h. The class given is ADME. Put shortly: as §1
For series [7], the system named is Liver microsome. Briefly: Drug level in pooled human liver microsomes treated with T-5224 assessed as compound formation in presence of UDPGA by LC-MS/MS method. The class given is ADME.
Series [8] deals with Liver microsome. Briefly: Drug level in pooled human liver microsomes treated with 10 uM T-5224 assessed as compound formation after 10 mins by HPLC method. The series is classed as ADME. In a few lines: (§2)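 Pooled human liver microsomes at 0.5 mg protein/mL, or pooled intestinal microsomes at 0.25 mg/mL, in 50 mM Tris-HCl pH 7.5, 8 mM MgCl2, alamethicin, with 2 mM UDPGA. T-5224 at 10 μM, 10 min at 37°C after 5 min preincubation; stopped with acetonitrile. HPLC with UV at 290 nm. Linearity was tested over 0.1–1.0 mg/mL protein and 5–30 min.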
(Microsomes from liver hold many membrane-bound enzymes, among them those of drug oxidation.)

The nature of series [9]: Drug level in pooled human intestinal microsomes treated with 10 uM T-5224 assessed as compound formation after 10 mins by HPLC method. The class given is ADME, Intestine, Microsome. Put shortly: as §2
Series [10] concerns Liver microsome. As to the kind of experiment: Drug level in pooled human liver microsomes treated with 10 uM T-5224 assessed as compound formation after 5 to 30 mins by HPLC method. The series is classed as ADME. In a few lines: as §2
The nature of series [11]: Drug level in pooled human intestinal microsomes treated with 10 uM T-5224 assessed as compound formation after 5 to 30 mins by HPLC method. The class given is ADME, Intestine, Microsome. In a few lines:
as §2

The subject of series [12] is Liver microsome. Briefly: Drug level in pooled human liver microsomes treated with 10 uM T-5224 assessed as compound formation after 10 mins using 0.1 to 1.0 mg/ml microsomal protein content by HPLC method. The class given is ADME. In a few lines: as §2
Series [13] in a line: Drug level in pooled human intestinal microsomes treated with 10 uM T-5224 assessed as compound formation after 10 mins using 0.1 to 1.0 mg/ml microsomal protein content by HPLC method. The class given is ADME, Intestine, Microsome. Put shortly:
as §2

Substrate in series [14]: O=C(O)CCc1cc(C(=O)c2ccc(OC3CCCC3)cc2O)ccc1OCc1ccc2c(O)noc2c1
Briefly: Drug metabolism assessed as Kcat to Km ratio for human UGT1A1-mediated T-5224 hydroxyl O-glucuronide formation per mg protein after 10 to 60 mins in presence of UDP-glucuronic acid by HPLC method. The series is classed as ADME. Put shortly: (§3)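 Recombinant human UGT1A1 from baculovirus-infected insect cells, 0.1 mg protein/mL, in 50 mM Tris-HCl pH 7.5 with 8 mM MgCl2 and alamethicin. T-5224 at 10–50 μM (2% DMSO final). After 5 min preincubation at 37°C, 2 mM UDPGA starts the reaction; 60 min at 37°C, stopped with acetonitrile. Glucuronides quantified by HPLC-UV at 290 nm, triplicate points. Substrate-inhibition fit gives Vmax, Km and Ksi. kcat = Vmax/E0, with UGT content taken from immunoblot.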

Substrate in series [15]: O=C(O)CCc1cc(C(=O)c2ccc(OC3CCCC3)cc2O)ccc1OCc1ccc2c(O)noc2c1
Briefly: Drug metabolism assessed as human UGT1A1-mediated T-5224 acyl O-glucuronide formation after 10 to 60 mins in presence of UDP-glucuronic acid by HPLC method. The class given is ADME. In a few lines:
as §3

Substrate in series [16]: O=C(O)CCc1cc(C(=O)c2ccc(OC3CCCC3)cc2O)ccc1OCc1ccc2c(O)noc2c1
Briefly: Drug metabolism assessed as Kcat to Km ratio for human UGT1A1-mediated T-5224 acyl O-glucuronide formation per mg protein after 10 to 60 mins in presence of UDP-glucuronic acid by HPLC method. The class given is ADME. In a few lines:
as §3

Substrate in series [17]: O=C(O)CCc1cc(C(=O)c2ccc(OC3CCCC3)cc2O)ccc1OCc1ccc2c(O)noc2c1
Briefly: Drug metabolism assessed as human UGT1A1-mediated T-5224 hydroxyl O-glucuronide formation after 10 to 60 mins in presence of UDP-glucuronic acid by HPLC method. The series is classed as ADME. In a few lines: as §3

As a reminder, the kcat/Km is the second-order rate constant that governs catalysis at low substrate concentration. One may read the Km as the concentration of substrate that gives half-maximal velocity. As a reminder, the kcat is the number of substrate molecules converted per active site and unit of time at saturation.

`O=C(CCc1cc(C(=O)c2ccc(OC3CCCC3)cc2O)ccc1OCc1ccc2c(O)noc2c1)O[C@@H]1O[C@H](C(=O)O)[C@@H](O)[C@H](O)[C@H]1O`: the Drug metabolism entry was “metabolite_detected” in series [1]; “metabolite_detected” in series [2]; “Dose-dependent effect” in [3]; “Dose-dependent effect” in [4]; “Dose-dependent effect” in [5]; “Dose-dependent effect” in series [6]. Further, the Drug metabolism result in the series with Liver microsome [7] is “metabolite_detected”; in the series with Liver microsome [8], “metabolite_detected”; in [9], “metabolite_detected”; with Liver microsome [10], “Dose-dependent effect”; in series [11] it was “Dose-dependent effect”; in the series with Liver microsome [12], “Dose-dependent effect”. Moreover, the Drug metabolism result in series [13] was “Dose-dependent effect”.

B1: UDP-glucuronosyltransferase 1A1 (Homo sapiens) (protein)
chain: MAVESQGGRPLVLGLLLCVLGPVVSHAGKILLIPVDGSHWLSMLGAIQQLQQRGHEIVVLAPDASLYIRDGAFYTLKTYPVPFQREDVKESFVSLGHNVFENDSFLQRVIKTYKKIKKDSAMLLSGCSHLLHNKELMASLAESSFDVMLTDPFLPCSPIVAQYLSLPTVFFLHALPCSLEFEATQCPNPFSYVPRPLSSHSDHMTFLQRVKNMLIAFSQNFLCDVVYSPYATLASEFLQREVTVQDLLSSASVWLFRSDFVKDYPRPIMPNMVFVGGINCLHQNPLSQEFEAYINASGEHGIVVFSLGSMVSEIPEKKAMAIADALGKIPQTVLWRYTGTRPSNLANNTILVKWLPQNDLLGHPMTRAFITHAGSHGVYESICNGVPMVMMPLFGDQMDNAKRMETKGAGVTLNVLEMTSEDLENALKAVINDKSYKENIMRLSSLHKDRPVEPLDLAVFWVEFVMRHKGAPHLRPAAHDLTWYQYHSLDVIGFLLAVVLTVAFITFKCCAYGYRKCLGKKGRVKKAHKSKTH
Take B1: the kcat/Km was found to be 284 M⁻¹ s⁻¹ in series [14] and 903 M⁻¹ s⁻¹ in series [16]. The Km in series [15] came out at 7.91 µM; in [17] it was 5.56 µM. In addition, the kcat in series [15] turned out to be 0.0072 s⁻¹; in series [17], 0.00158 s⁻¹.

Values taken from ChEMBL document CHEMBL3526015, “Metabolism of the c-Fos/activator protein-1 inhibitor T-5224 by multiple human UDP-glucuronosyltransferase isoforms” (Drug Metab Dispos, 2011).
